We go through one molecule from ChEMBL document CHEMBL4813970, “Design, synthesis and evaluation of novel dimethylamino chalcone-O-alkylamines derivatives as potential multifunctional agents against Alzheimer's disease” (Eur J Med Chem, 2021).

Activity calls are given as the source filed them. The calls are words filed in the database; no cut-off is given here.

Data set [1] deals with T1, Amyloid-beta precursor protein (Homo sapiens, UniProt P05067). Kind of data set: Disaggregation of self-induced amyloid beta (1 to 42) (unknown origin) at 25 uM measured by Thioflavin T based fluorometric assay relative to control.
T1 sequence (P05067 whole entry): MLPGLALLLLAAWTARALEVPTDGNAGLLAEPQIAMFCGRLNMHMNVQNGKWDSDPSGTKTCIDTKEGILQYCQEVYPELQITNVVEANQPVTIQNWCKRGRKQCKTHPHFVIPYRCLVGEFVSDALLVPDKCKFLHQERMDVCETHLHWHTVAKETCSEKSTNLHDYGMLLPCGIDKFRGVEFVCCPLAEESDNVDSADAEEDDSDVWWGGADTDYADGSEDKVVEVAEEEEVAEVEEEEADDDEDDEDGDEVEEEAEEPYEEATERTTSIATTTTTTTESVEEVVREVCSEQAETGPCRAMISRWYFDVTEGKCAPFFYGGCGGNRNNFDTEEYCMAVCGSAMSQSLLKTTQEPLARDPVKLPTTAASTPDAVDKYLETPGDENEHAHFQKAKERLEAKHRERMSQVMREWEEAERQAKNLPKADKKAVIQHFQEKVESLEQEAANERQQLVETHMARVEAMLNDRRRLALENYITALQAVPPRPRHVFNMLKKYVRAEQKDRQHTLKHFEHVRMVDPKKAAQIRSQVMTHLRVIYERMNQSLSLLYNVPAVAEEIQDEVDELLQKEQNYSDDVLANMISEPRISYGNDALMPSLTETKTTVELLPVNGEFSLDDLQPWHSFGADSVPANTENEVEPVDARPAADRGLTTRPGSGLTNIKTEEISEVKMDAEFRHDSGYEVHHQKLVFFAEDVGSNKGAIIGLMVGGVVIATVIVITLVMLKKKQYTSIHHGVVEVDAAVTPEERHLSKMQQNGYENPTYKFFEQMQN
Data set [2] concerns the target T1, Amyloid-beta precursor protein. The experiment in a line: Inhibition of self-induced amyloid beta (1 to 42) (unknown origin) aggregation by T-fluorescence assay relative to control. The following applies: read-out: IC50. In short, it runs like this: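 IC50 by ThT fluorescence (excitation 446 nm, emission 490 nm). Computed only where inhibition of self-induced Aβ1-42 aggregation at 25 μM exceeded 90%. Triplicate; mean of three independent experiments.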

Data set [3] deals with T2, Acetylcholinesterase (Rattus norvegicus, UniProt P37136).
T2 sequence (P37136 whole entry): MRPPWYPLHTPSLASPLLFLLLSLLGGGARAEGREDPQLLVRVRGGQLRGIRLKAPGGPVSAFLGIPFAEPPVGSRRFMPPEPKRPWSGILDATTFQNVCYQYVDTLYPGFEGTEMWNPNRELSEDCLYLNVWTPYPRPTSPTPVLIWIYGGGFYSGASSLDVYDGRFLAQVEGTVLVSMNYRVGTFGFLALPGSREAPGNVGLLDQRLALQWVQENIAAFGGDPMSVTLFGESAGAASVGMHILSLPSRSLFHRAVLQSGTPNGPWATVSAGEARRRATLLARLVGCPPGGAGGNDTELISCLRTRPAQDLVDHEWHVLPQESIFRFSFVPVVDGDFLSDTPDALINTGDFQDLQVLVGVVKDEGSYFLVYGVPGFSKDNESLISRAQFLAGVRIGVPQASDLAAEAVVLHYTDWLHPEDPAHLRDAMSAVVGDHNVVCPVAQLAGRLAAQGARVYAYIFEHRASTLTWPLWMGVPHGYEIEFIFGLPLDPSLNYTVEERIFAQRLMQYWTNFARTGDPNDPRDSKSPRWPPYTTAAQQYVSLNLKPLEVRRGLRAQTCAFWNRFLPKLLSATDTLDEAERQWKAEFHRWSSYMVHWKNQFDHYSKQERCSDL
Kind of data set: Inhibition of rat cortex homogenate acetylcholinesterase by Ellman's method. For orientation: Ellman's reagent forms a yellow product with free thiols.

Data set [4] deals with T3, Acetylcholinesterase (Electrophorus electricus, UniProt O42275). Kind of data set: Inhibition of electric eel AChE using acetylthiocholine iodide as substrate by Ellman's method.
T3 sequence (O42275 whole entry): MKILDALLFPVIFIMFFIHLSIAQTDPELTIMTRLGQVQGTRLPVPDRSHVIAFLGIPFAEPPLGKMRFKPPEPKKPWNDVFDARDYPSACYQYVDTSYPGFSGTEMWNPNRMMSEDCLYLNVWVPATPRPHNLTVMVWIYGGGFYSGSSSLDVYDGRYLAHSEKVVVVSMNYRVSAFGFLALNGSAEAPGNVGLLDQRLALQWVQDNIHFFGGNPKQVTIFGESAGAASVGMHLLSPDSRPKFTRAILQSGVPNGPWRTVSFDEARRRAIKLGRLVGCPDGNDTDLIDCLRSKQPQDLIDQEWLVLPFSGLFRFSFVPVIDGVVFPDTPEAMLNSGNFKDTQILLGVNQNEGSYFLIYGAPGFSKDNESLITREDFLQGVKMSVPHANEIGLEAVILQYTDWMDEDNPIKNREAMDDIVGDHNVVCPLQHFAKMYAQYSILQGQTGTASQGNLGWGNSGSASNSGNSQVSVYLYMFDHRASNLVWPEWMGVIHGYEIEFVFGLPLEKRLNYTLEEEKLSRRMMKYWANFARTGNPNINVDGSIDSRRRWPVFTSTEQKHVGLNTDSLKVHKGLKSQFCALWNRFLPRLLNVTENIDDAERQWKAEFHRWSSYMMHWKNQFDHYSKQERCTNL
Data set [5] deals with Acetylcholinesterase (Electrophorus electricus) (UniProt O42275). Kind of data set: Mixed type inhibition of electric eel AChE assessed as decrease in Vmax by reciprocal Lineweaver-Burk plot analysis. The following applies: dose 0.5-2 µM.
Chain of Acetylcholinesterase (Electrophorus electricus) (O42275 24-633 limits assumed): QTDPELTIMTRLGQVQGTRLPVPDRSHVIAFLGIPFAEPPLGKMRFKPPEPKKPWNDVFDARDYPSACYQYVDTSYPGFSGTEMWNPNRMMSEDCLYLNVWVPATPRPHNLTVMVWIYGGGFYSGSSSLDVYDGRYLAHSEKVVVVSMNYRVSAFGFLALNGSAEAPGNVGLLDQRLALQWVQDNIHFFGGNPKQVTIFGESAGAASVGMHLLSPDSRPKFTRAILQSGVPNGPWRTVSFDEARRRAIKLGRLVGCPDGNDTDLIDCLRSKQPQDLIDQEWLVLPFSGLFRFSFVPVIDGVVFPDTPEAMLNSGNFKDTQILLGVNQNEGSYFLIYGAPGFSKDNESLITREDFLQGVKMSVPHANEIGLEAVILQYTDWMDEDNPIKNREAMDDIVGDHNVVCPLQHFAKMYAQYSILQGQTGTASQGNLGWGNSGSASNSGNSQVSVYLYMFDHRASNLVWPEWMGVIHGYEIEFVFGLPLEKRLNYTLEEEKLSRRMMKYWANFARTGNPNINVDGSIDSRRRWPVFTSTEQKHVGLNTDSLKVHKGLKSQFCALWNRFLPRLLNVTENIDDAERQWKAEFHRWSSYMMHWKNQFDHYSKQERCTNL
Data set [6] concerns the target T3, Acetylcholinesterase. Kind of data set: Mixed type inhibition of electric eel AChE by reciprocal Lineweaver-Burk plot analysis.
Data set [7] in a line: Metal chelating activity assessed as compound-Cu2+ complex formation by measuring maximum absorption wavelength shifted from 444 nm to 460 nm by UV-Visible spectrophotometry. In short, it runs like this:
(§1)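 UV-vis spectra recorded from 200 to 600 nm on a multimode reader. Metals tested as CuCl2, FeSO4, ZnCl2 and AlCl3.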

The nature of data set [8]: Metal chelating activity assessed as compound-Al3+ complex formation by measuring maximum absorption wavelength shifted from 444 nm to 468 nm by UV-Visible spectrophotometry. The procedure, abridged: as §1
Data set [9] in a line: Metal chelating activity assessed as compound Fe2+ complex formation by UV-Visible spectrophotometry. The procedure, abridged:
as §1

The nature of data set [10]: Metal chelating activity assessed as compound Zn2+ complex formation by UV-Visible spectrophotometry. The procedure, abridged:
as §1

The target in data set [11] is T1, Amyloid-beta precursor protein. The experiment in a line: Inhibition of Cu2+ induced amyloid beta (1 to 42 residues) (unknown origin) aggregation at 25 uM by thioflavin-T fluorescence method relative to control.
Data set [12] concerns the target T4, Amine oxidase [flavin-containing] B (Homo sapiens, UniProt P27338).
T4 sequence (P27338 whole entry): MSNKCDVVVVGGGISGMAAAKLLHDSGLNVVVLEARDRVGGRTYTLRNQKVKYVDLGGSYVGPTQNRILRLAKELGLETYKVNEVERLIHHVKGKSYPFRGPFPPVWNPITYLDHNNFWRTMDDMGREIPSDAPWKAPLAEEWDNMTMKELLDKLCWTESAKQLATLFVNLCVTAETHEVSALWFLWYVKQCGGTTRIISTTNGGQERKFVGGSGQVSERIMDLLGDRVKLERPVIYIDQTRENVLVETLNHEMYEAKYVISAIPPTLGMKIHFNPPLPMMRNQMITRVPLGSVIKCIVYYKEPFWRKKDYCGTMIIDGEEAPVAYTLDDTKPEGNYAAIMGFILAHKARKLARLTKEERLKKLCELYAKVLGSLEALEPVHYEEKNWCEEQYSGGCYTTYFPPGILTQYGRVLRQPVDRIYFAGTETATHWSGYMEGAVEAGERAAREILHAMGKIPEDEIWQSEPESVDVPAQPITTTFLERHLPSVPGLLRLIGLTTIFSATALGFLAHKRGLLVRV
Kind of data set: Inhibition of human recombinant MAO-B by multimode plate reader assay.

For a further data set, the species on record is Homo sapiens. Kind of data set: Selectivity index, ratio of IC50 for recombinant human MAO-A to IC50 for recombinant human MAO-B. In short, it runs like this: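 Selectivity index taken as IC50(hMAO-A)/IC50(hMAO-B). IC50 values are mean ± SEM from three experiments.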
The test system of data set [13] is PC-12. Kind of data set: Cytotoxicity against rat PC12 cells assessed as cell viability by MTT assay relative to control. It is filed as functional. For orientation: Tetrazolium assays rely on reduction of a dye to a coloured formazan, in cell work by metabolically active cells.
In data set [14] the test system is PC-12. Kind of data set: Neuroprotective activity against H2O2-induced cytotoxicity in rat PC12 cells assessed as increase in cell viability by MTT assay. It is filed as functional, cell-based. In short, it runs like this: (§2)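 PC12 cells exposed to 100 μM H2O2, with or without compound. Viability read by MTT reduction relative to control. Trolox 100 μM is the reference.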

Data set [15] deals with PC-12. Kind of data set: Neuroprotective activity against H2O2-induced cytotoxicity in rat PC12 cells assessed as increase in cell viability at 10 uM by MTT assay. It is filed as functional. In short, it runs like this: as §2
For data set [16], the system named is PC-12. Kind of data set: Neuroprotective activity against H2O2-induced cytotoxicity in rat PC12 cells assessed as increase in cell viability at 1 uM by MTT assay. Format: functional. In short, it runs like this: as §2
Data set [17] deals with PC-12. Kind of data set: Neuroprotective activity against H2O2-induced cytotoxicity in rat PC12 cells assessed as increase in cell viability by LDH assay. It is filed as functional, cell-based. The procedure, abridged:
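PC12 cells exposed to H2O2, with or without compound. Membrane damage read as LDH release into the supernatant. Trolox is the reference.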

A short description of data set [18]: Permeability of the compound by PAMPA. It is filed as ADME. The following applies: read-out: permeability. The procedure, abridged:
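PAMPA-BBB. Assay validated against 11 commercial drugs with reported permeability values.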
(In PAMPA a lipid-coated filter parts donor from acceptor wells.)

Data set [19] in a line: Acute toxicity in KM mouse assessed as mortality upto 1000 mg/kg,po administered as single dose measured for 14 days. It is filed as organism-based. To be noted: in vivo, 336 h, time 14 day.
The next data set has as its system Mus musculus. The experiment in a line: Antialzheimer activity in scopolamine-induced po dosed KM mouse model of memory impairment assessed as increase in latency time treated for 7 days followed by training trial at 1 hr post dose and subsequent scopolamine challenge at 30 mins post training trial and measured post last dose by step-down passive avoidance test. Format: functional, organism-based. To be noted: dose 2.3-20.4 mg/kg, time 7.0 day. The procedure, abridged:
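Mice orally dosed at 2.3, 6.8 and 20.4 mg/kg, with donepezil 5.0 mg/kg p.o. as positive control, 1 h before training trial. Scopolamine 3 mg/kg i.p. given 30 min later. Training trial uses a 0.5 mA, 2 s foot shock on stepping down from the block. Step-down latency is measured as the test trial 24 h after training. n = 10 per group.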

Turning to `CCN(CCCCOc1ccc(C(=O)/C=C/c2ccc(N(C)C)cc2)c(O)c1)Cc1ccccc1N(C)C`, the Activity is 95.1% in data set [1]; over 50 µM in the data set on PC-12 [13]; “Dose-Dependent Effect” with PC-12 [14]; 88.1% in the data set with PC-12 [15]; 70.9% in the data set on PC-12 [16]; “Non-Toxic” in data set [19]. Besides, the Activity result with Mus musculus is “Dose-Dependent Effect”. In addition, the IC50 (in general, the concentration that inhibits the measured activity by half) turned out to be 880 nM in [2], 130 nM on Acetylcholinesterase [3], 690 nM on Acetylcholinesterase [4] and 1000 nM in [12]. Besides, in data set [5], the inhibition (usually the percentage by which the read-out fell short of the control) was “Active”. For the same molecule, on Acetylcholinesterase [6], the Ki (commonly the dissociation constant of the complex between target and ligand, obtained from inhibition or displacement) was determined as 500 nM. Also, the outcome (in [7]; in data set [8]; with PC-12 [17]) was Active. For the same molecule, the result in data set [9] and in [10] was inactive. The molecule further returned an inhibition in [11] of 95.3%. Also, the Selectivity Index in the data set filed under Homo sapiens amounted to 18.4. Besides, the Papp in data set [18] amounted to 13.4 ×10⁻⁶ cm/s.
